Measurements: ChEMBL document CHEMBL4689842, “EUbOPEN Chemogenomics Library wave 1” (2021)

Test system: U2OS
Test: Multiplex assay against U2OS
Type: toxicity, cell-based
Settings: human
Procedure, shortened: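 Per cents of healthy-nucleus cells form the tubulin, mitochondrial-mass and membrane-permeability phenotype values. Live cells were stained at seeding with Hoechst33342, BioTracker Green Microtubule Cytoskeleton Dye, MitoTracker Red and Annexin V Alexa Fluor 680. After compound addition they were imaged on a CQ1 microscope at 37°C and 5% CO2, and CellPathfinder machine-learning gating split them into Hoechst high-intensity objects or normal cells, normal cells into healthy, pyknosed or fragmented nuclei, and pyknosed cells into mitotic or apoptotic.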

[1] = 12 h, 1 µM, compound concentration 1 uM, replicate 1
[2] = 12 h, 1 µM, compound concentration 1 uM, replicate 2
[3] = 12 h, 10 µM, compound concentration 10 uM, replicate 1
[4] = 12 h, 10 µM, compound concentration 10 uM, replicate 2
[5] = 24 h, 1 µM, compound concentration 1 uM, replicate 1
[6] = 24 h, 1 µM, compound concentration 1 uM, replicate 2
[7] = 24 h, 10 µM, compound concentration 10 uM, replicate 1
[8] = 24 h, 10 µM, compound concentration 10 uM, replicate 2

Compound: CCOc1cc(N2CCC(O)CC2)ccc1Nc1ncc2c(n1)N(C1CCCC1)CCC(=O)N2C
- Population Apoptotic (%) [1]: 46%
- Population Fragmented Nuclei (%) [1]: 5%
- Population Healthy Nuclei (%) [1]: 86%
- Population Hoechst High Intensity Objects (%) [1]: 4%
- Population Membrane Permeable-Phenotype (%) [1]: 16%
- Population Mitochondria Different-Phenotype (%) [1]: 14%
- Population Mitotic Cells (%) [1]: 53%
- Population Normal (%) [1]: 95%
- Population Pyknosed Nuclei (%) [1]: 8%
- Population Tubulin-Different-Phenotype (%) [1]: 18%
- Population Apoptotic (%) [2]: 50%
- Population Fragmented Nuclei (%) [2]: 8%
- Population Healthy Nuclei (%) [2]: 89%
- Population Hoechst High Intensity Objects (%) [2]: 7%
- Population Membrane Permeable-Phenotype (%) [2]: 18%
- Population Mitochondria Different-Phenotype (%) [2]: 16%
- Population Mitotic Cells (%) [2]: 50%
- Population Normal (%) [2]: 92%
- Population Pyknosed Nuclei (%) [2]: 2%
- Population Tubulin-Different-Phenotype (%) [2]: 17%
- Population Apoptotic (%) [3]: 27%
- Population Fragmented Nuclei (%) [3]: 4%
- Population Healthy Nuclei (%) [3]: 89%
- Population Hoechst High Intensity Objects (%) [3]: 1%
- Population Membrane Permeable-Phenotype (%) [3]: 5%
- Population Mitochondria Different-Phenotype (%) [3]: 24%
- Population Mitotic Cells (%) [3]: 72%
- Population Normal (%) [3]: 98%
- Population Pyknosed Nuclei (%) [3]: 5%
- Population Tubulin-Different-Phenotype (%) [3]: 28%
- Population Apoptotic (%) [4]: 33%
- Population Fragmented Nuclei (%) [4]: 7%
- Population Healthy Nuclei (%) [4]: 90%
- Population Hoechst High Intensity Objects (%) [4]: 8%
- Population Membrane Permeable-Phenotype (%) [4]: 7%
- Population Mitochondria Different-Phenotype (%) [4]: 33%
- Population Mitotic Cells (%) [4]: 66%
- Population Normal (%) [4]: 91%
- Population Pyknosed Nuclei (%) [4]: 2%
- Population Tubulin-Different-Phenotype (%) [4]: 27%
- Population Fragmented Nuclei (%) [5]: 7%
- Population Healthy Nuclei (%) [5]: 87%
- Population Hoechst High Intensity Objects (%) [5]: 2%
- Population Membrane Permeable-Phenotype (%) [5]: 8%
- Population Mitochondria Different-Phenotype (%) [5]: 17%
- Population Normal (%) [5]: 97%
- Population Tubulin-Different-Phenotype (%) [5]: 18%
- Population Apoptotic (%) [6]: 60%
- Population Fragmented Nuclei (%) [6]: 10%
- Population Healthy Nuclei (%) [6]: 85%
- Population Hoechst High Intensity Objects (%) [6]: 6%
- Population Membrane Permeable-Phenotype (%) [6]: 11%
- Population Mitochondria Different-Phenotype (%) [6]: 20%
- Population Mitotic Cells (%) [6]: 40%
- Population Normal (%) [6]: 93%
- Population Pyknosed Nuclei (%) [6]: 4%
- Population Tubulin-Different-Phenotype (%) [6]: 20%
- Population Apoptotic (%) [7]: 44%
- Population Fragmented Nuclei (%) [7]: 3%
- Population Healthy Nuclei (%) [7]: 93%
- Population Hoechst High Intensity Objects (%) [7]: 1%
- Population Membrane Permeable-Phenotype (%) [7]: 5%
- Population Mitochondria Different-Phenotype (%) [7]: 22%
- Population Mitotic Cells (%) [7]: 55%
- Population Normal (%) [7]: 98%
- Population Pyknosed Nuclei (%) [7]: 3%
- Population Tubulin-Different-Phenotype (%) [7]: 24%
- Population Apoptotic (%) [8]: 20%
- Population Fragmented Nuclei (%) [8]: 9%
- Population Healthy Nuclei (%) [8]: 87%
- Population Hoechst High Intensity Objects (%) [8]: 7%
- Population Membrane Permeable-Phenotype (%) [8]: 2%
- Population Mitochondria Different-Phenotype (%) [8]: 24%
- Population Mitotic Cells (%) [8]: 80%
- Population Normal (%) [8]: 92%
- Population Pyknosed Nuclei (%) [8]: 2%
- Population Tubulin-Different-Phenotype (%) [8]: 38%
